Screening data as filed in PubChem.
KCNK3 block: human KCNK3 channel inhibition, primary screen | CHO-KCNK3 thallium flux, FluxOR fluorescence; active compounds read low | B-score at 10 µM | O14649 | AID 602410 | 340,000 tested, 0.84% active;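 active means B-score under library mean minus 4 SD, starting fluorescence ratio at most library mean plus 5 SD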;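 further: more negative B-score means stronger inhibition of thallium flux through KCNK3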
KCNQ1 inh: inhibitors of human KCNQ1 potassium channel | P51787 | CHO-K1 KCNQ1, FluxOR thallium flux fluorescence; active compounds read high | B-score at 10 µM | 310,000 tested, 1.3% active | AID 2642;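 active means compounds whose thallium flux B-score, printed positive for inhibition, exceeds three library SD while starting fluorescence stays within three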;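 further: channel opened by potassium depolarization with thallium stimulus after 20 min compound exposure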
hERG rescue: compounds protecting human hERG from proarrhythmic drug block; CHO-hERG, FluxOR thallium flux, dofetilide IC70 present; activation (rescue from dofetilide block), less the hit threshold, % at 10 µM; Q12809; 310,000 tested, 0.51% active;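 active means activation above the mean of controls blocked by dofetilide plus 5 SD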;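 further: thallium influx through hERG after potassium depolarization seen as dye fluorescence rise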
Target sequence (Q12809 whole entry, looked up): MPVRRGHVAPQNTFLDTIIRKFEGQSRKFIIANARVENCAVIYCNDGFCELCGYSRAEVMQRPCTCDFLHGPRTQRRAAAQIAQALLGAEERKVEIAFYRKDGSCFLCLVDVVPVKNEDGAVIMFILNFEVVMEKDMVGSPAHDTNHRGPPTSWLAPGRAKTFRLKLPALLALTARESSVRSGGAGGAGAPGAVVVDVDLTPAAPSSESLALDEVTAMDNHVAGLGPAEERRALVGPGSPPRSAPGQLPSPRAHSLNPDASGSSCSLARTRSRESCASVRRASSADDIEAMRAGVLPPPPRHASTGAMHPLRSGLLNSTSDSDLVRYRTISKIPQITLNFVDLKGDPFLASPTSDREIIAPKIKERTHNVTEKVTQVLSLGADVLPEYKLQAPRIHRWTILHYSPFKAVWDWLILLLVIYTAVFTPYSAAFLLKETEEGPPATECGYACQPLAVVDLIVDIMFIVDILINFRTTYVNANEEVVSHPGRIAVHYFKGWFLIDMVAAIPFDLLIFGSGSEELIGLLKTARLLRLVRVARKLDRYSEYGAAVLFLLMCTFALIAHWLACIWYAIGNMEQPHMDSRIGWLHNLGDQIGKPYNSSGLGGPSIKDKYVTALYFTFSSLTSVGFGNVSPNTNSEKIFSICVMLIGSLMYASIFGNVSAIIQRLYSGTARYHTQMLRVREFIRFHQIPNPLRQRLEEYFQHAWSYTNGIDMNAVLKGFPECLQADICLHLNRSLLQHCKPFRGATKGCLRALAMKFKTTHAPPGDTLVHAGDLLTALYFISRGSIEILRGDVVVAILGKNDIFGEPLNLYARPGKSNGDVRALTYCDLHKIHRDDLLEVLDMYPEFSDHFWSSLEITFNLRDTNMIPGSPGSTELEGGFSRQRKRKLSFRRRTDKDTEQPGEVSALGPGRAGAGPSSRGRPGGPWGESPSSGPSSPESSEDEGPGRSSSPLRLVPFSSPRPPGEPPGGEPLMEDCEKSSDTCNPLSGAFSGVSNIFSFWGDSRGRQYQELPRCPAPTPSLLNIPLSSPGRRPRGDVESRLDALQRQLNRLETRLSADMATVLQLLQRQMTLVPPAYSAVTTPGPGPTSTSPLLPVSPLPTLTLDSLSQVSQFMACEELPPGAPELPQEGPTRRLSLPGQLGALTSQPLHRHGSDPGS
KCNK9 inh: human KCNK9 channel inhibition | Q9NPC2 | HEK293 KCNK9, FluxOR thallium flux fluorescence; active compounds read low | B-score at 10 µM | 310,000 tested, 1.2% active;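 active means ratio B-score over 3 SD below the library mean, with starting fluorescence within 5 SD of its mean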;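 further: negative B-score means less thallium flux so channel inhibition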
Kir21 inh: Kir2.1 (mouse) channel inhibition | HEK293-Kir2.1, FluxOR thallium flux fluorescence; active compounds read low | B-score at 10 µM | AID 1672 | 310,000 tested, 0.85% active | P35561;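 active means fluorescence ratio B-score at or below minus 3 SD of library scores, with starting-brightness B-score within 2 SD, cut at about -4.2 in these data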;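 further: channel flux triggered by added potassium and thallium sulfate stimulus; B-score of peak minus minimum fluorescence over baseline after thallium stimulus; more negative B-score means stronger Kir2.1 block with less thallium influx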
KCNQ1 act: human KCNQ1 channel potentiation or activation. P51787. B-score at 10 µM. CHO-K1 KCNQ1, thallium flux FluxOR fluorescence; active compounds read high. 310,000 tested, 0.35% active;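 active means fluorescence ratio B-score, a plate-corrected score, at least three library SD, with initial intensity B-score within 5 SD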
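Test system: CHO-K1 cells stably expressing KCNQ1 / Medium: assay buffer / Also added: depolarizing K+/Tl+ stimulus, K2SO4 and Tl2SO4 each 12.5 mM in 5x stock / Incubation: 90 min dye loading and 20 min compound exposure, both at room temperature / Signal: thallium influx via FluxOR fluorescence, kinetic imaging / Evaluation: B score of baseline-normalized fluorescence ratio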
Each line names hits and unclear results; the compound was inactive in the other large screens. Shown are actives, neighbours in structure and some others; about 3.7% of the full set was active somewhere.

O=C(COC(=O)C1CC2C=CC1C2)Nc1c(Br)cc([N+](=O)[O-])cc1Br (stereo unspecified)	none (no result: KCNQ1 inh, hERG rescue, KCNK9 inh, Kir21 inh, KCNQ1 act)
Cc1noc(C)c1COC(=O)COc1cccc2c1OC(C)(C)C2	Kir21 inh -5.5
CCN(C[C@H]1N[C@@](C)(C(=O)OC)[C@H]2C(=O)N(C)C(=O)[C@@H]12)C(=O)COc1ccccc1	none (no result: KCNQ1 inh, hERG rescue, KCNK9 inh, Kir21 inh, KCNQ1 act)
N=c1c2c(-c3ccccc3)c(-c3ccccc3)n(Cc3ccco3)c2ncn1CCCO	Kir21 inh -5.47
COc1ccccc1OCC(O)CNCc1ccc2c(c1)OCO2 (stereo unspecified)	none
COc1ccc(S(=O)(=O)N2CCc3ccccc32)cc1C(=O)NC1(C)CCS(=O)(=O)C1 (stereo unspecified)	none (no result: KCNQ1 inh, hERG rescue, KCNK9 inh, Kir21 inh, KCNQ1 act)
N#C/C(=C\c1ccc(N2CCOCC2)o1)C(=O)NCC1CCCO1 (stereo unspecified)	KCNQ1 inh 9
CN(c1ccccc1)S(=O)(=O)c1cccc(NC(=O)CSc2nccc(=O)[nH]2)c1	KCNK3 block -9.8 (no result: KCNQ1 inh, hERG rescue, KCNK9 inh, Kir21 inh, KCNQ1 act)
CN1CCC(=C(c2ccccc2)c2ccc(Br)cc2)CC1	Kir21 inh -8.6
Cn1cc([N+](=O)[O-])c(C(=O)N/N=C\c2c[nH]c3ccccc23)n1	none
Cc1cc(C)c(C)c(OCc2nc(-c3cccnc3)no2)c1	none
O=C(c1cn(Cc2ccccc2)nc1-c1ccccc1)N1CCN(c2ccccn2)CC1	none (no result: KCNQ1 inh, hERG rescue, KCNK9 inh, Kir21 inh, KCNQ1 act)
O=c1c2c3c(sc2[nH]c(=S)n1Cc1ccco1)CCC3	hERG rescue 11, KCNQ1 act 15
COC(=O)c1cc2occc2n1Cc1cccc(C)c1	none
N#CC1=C(N)C2=CCCC[C@H]2[C@H](c2cccc(F)c2)C1(C#N)C#N	Kir21 inh -5.4
O=C1NN(c2ccc(Cl)c(Cl)c2)C(=O)/C1=C/c1cccc(OC(=O)c2cccs2)c1	Kir21 inh -4.4, KCNQ1 act 12 (no result: KCNK3 block)
Cc1ccc(O)c(C(=O)CC(=O)c2ccccc2Cl)c1	hERG rescue 45, KCNQ1 act 13
CC(Sc1nnnn1-c1cccc(F)c1)C(=O)NC1CCCC1 (stereo unspecified)	none (no result: KCNQ1 inh, hERG rescue, KCNK9 inh, Kir21 inh, KCNQ1 act)
S=C(N/N=C/c1ccc(Cl)cc1)N1CCOCC1	hERG rescue 8.6
CN1OC[C@@H]2CN(Cc3ccccc3)[C@H](c3cccc(-c4ccc(C#N)cc4)c3)C[C@@H]21	none (no result: KCNQ1 inh, hERG rescue, KCNK9 inh, Kir21 inh, KCNQ1 act)
CCOC(=O)c1c(-c2ccccc2)c2cc(OC)ccc2n1CCCN(C)C	Kir21 inh -7
CC(=O)Nc1ccc(S(=O)(=O)NCCC(=O)OCc2ccc([N+](=O)[O-])cc2)cc1	none
Cn1c(=O)c2cc3ccccc3nc2n(C)c1=O	none
C/C(=N\NC(=S)NCCc1ccccc1)c1ccc(C#N)cc1	none
CCN(Cc1ccc(OC)c(F)c1)C(=O)CCl	none
O=[N+]([O-])c1cc(Cl)ccc1N1CCCC1	none
CCc1ccc(/C=C2\Oc3c(ccc(O)c3CN3CCN(C)CC3)C2=O)cc1	KCNQ1 inh 8
O=C(Cn1cccc1C(=O)c1ccccc1)NCCCN1CCOCC1	none
CCCCN(CCCC)C(=S)N/N=C/c1c(C)[nH]n(-c2ccccc2)c1=O	KCNQ1 act 29
CCCn1c(=O)c(C(=O)NCCCc2ccccc2)c(O)c2ccccc21	KCNQ1 inh 7
Cc1ccc(-n2c(N)cc(=O)nc2SCC(=O)NC2CCCCC2)cc1C	none
COc1ccc(C(=O)c2coc3ccc(O)c(CN4CCCC4)c23)cc1	none
CC1(C)NC(=O)N(CCOCCOc2ccccc2-c2ccccc2)C1=O	Kir21 inh -5.4
Clc1ccc2[nH]c3c(NCCN4CCOCC4)ncnc3c2c1	none
Cn1c(-c2ccc3c(c2)OCO3)cnc1NCc1ccccc1	Kir21 inh -6
Cc1oc(C)c2c(=O)ccc3c(c12)OC(N)=C(C#N)C3c1ccc(F)cc1 (stereo unspecified)	KCNQ1 inh 8
Cc1ccc(O)c(C(CC(=O)NCc2ccco2)c2ccccc2)c1 (stereo unspecified)	none
O=C1CC(C(F)(F)F)=NN1	none
O=C1c2cccc3c([N+](=O)[O-])ccc(c23)C(=O)N1c1ccc(Cl)cn1	KCNQ1 inh 7, Kir21 inh -5
S=c1nc(NCCc2ccccc2Cl)c2ccccc2[nH]1	none
COc1ccc(C(CCNCc2ccc(OC)c(OC)c2)c2ccc(F)cc2)cc1 (stereo unspecified)	Kir21 inh -4.47
COc1ccc(C(=O)CCS(=O)(=O)c2ccc(C)cc2)cc1OC	KCNQ1 act 8
CN(CC(=O)Nc1ccccc1Cl)CC(=O)Nc1c(F)cccc1F	hERG rescue 5.2
N#CC1=C(N)OC2=C(CCc3ccccc32)C1c1ccccc1Cl (stereo unspecified)	KCNK9 inh -7.6
C[C@@H](CN1C2=NC[C@H](Cc3ccccc3)N2C[C@H]1Cc1ccc(O)cc1)NC(=O)CCC1CCCCC1	Kir21 inh -4.5
COc1ccc(/C=N/NC(=O)Nc2cccc3nsnc23)cc1OC	KCNK9 inh -6.6
O=C(CNC(=O)c1ccc2c(c1)S(=O)(=O)N=C1CCCCCN12)Nc1ccc(F)c(F)c1	none
N#Cc1cn(CCOc2ccccc2F)c2ccccc12	KCNK9 inh -7.5
Cc1c(-c2ccccc2)cnc2c(C)cccc12	none
Cc1ccc(NC(=O)Nc2ccccc2F)cc1S(=O)(=O)N1CCOCC1	KCNK3 block -10 (no result: KCNQ1 inh, hERG rescue, KCNK9 inh, Kir21 inh, KCNQ1 act)
Cc1ccc2c(=O)c(C(=O)NCc3cccs3)c[nH]c2c1	hERG rescue 4.8
COc1ccc(OCC(=O)OCC(=O)Nc2ccc3[nH]c(=O)[nH]c3c2)cc1	none (no result: KCNQ1 inh, hERG rescue, KCNK9 inh, Kir21 inh, KCNQ1 act)
CCN(c1cccc(C)c1)S(=O)(=O)c1ccc(-n2cccn2)cc1	none
Cc1cc(NC(=O)CSc2nnc(CNC(=O)c3c(F)cccc3F)o2)no1	none
Clc1ccc(-[n+]2c(-c3cccc(Br)c3)[nH]c3nc4ccccc4nc32)cc1	KCNQ1 inh 10
CC(C)(C)NC(=O)C(=O)NNC(=O)c1cccc(Br)c1	hERG rescue 23.4, KCNQ1 act 18
O=C(CN1CCC(C(O)(c2ccccc2)c2ccccc2)CC1)Nc1cc(Cl)ccc1Cl	none
Cn1c(COc2ccccc2O)[n+](C)c2ccccc21	none
CCCn1nc(NC(=O)c2cccs2)c2cc3cc(C)ccc3nc21	KCNK9 inh -7.1
C(=C\c1ccccc1)/C=N/N1CCN(Cc2ccccc2)CC1	none
CON/C=C(\C=Nc1ccccc1)c1ncc(C(F)(F)F)cc1Cl	KCNQ1 inh 7
CCOC(=O)c1c(C)[nH]c(C(=O)CN(C)CC(=O)Nc2ccccc2Cl)c1C	KCNK3 block -11 (no result: KCNQ1 inh, hERG rescue, KCNK9 inh, Kir21 inh, KCNQ1 act)
